Bioassay records from PubChem.
PGC1a acetyl up = compounds raising PGC1a acetylation signal, primary screen, PGC1a modulator project, cell-based, U2OS, AlphaScreen, signal-increasing mode; overnight; activation, % at 15.6 µM; 350,000 compounds, 0.21% hits; AID 651723, 2012;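 active means every replicate reaching activation of at least 50%, whatever the mean replicate activation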;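 further: hits raise the AlphaScreen acetylation signal above neutral controls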
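detection = AlphaScreen lysate read | assay system = U2OS cells expressing flag-PGC1a plus GCN5 | input = 7000 cells/well | dosing = one concentration | times = compound overnight at 37 °C, each detection step 1 h RT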
The depositor's hits bear a star. Only a sample is shown.

For CC1=C(C/C(C)=C/c2ccccc2)/C(=C/CO)[C@@H]2OC(=O)O[C@]2(C)C12CC2 the results were PGC1a acetyl up -43.
`CNCC(=O)c1ccc(O)c(O)c1` gave PGC1a acetyl up -55.
Screening C[C@@H]1C[C@@H]([C@H](O)CC2CC(=O)NC(=O)C2)C(=O)[C@@H](C)C1 returned PGC1a acetyl up -73.
NC1C2CN3CCN(C2)CC1(c1ccccc1)C3 (stereo unspecified) was read as PGC1a acetyl up -52.
Screening COC(=O)C1C2c3ccccc3OC1(C)N=c1s/c(=C/c3cn(C)nc3C)c(=O)n12 (stereo unspecified) returned PGC1a acetyl up -46.
Screening CN1CCN(Cc2cc(C(C)(C)C)c(O)c(C(C)(C)C)c2)CC1 returned PGC1a acetyl up 130*.
For C1=NCCc2c1[nH]c1ccccc21 the results were PGC1a acetyl up 156*.
`c1ccc2c(N3CCNCC3)cccc2c1` gave PGC1a acetyl up -49.
`O=C1NCN(c2ccccc2)C12CCN(C(c1cc3ccccc3o1)c1nnnn1C1CCCCC1)CC2` (stereo unspecified) gave PGC1a acetyl up 84*.
COCCCn1c(N)c(C(=O)Nc2ccccc2)c2nc3ccccc3nc21 was read as PGC1a acetyl up 51*.
`O=[N+]([O-])c1ccc(N2CCOCC2)c2c1no[n+]2[O-]` gave PGC1a acetyl up -84.
For O=C1NC2C(=CC(O)C(O)C2O)c2cc3c(cc21)OCO3 (stereo unspecified) the results were PGC1a acetyl up -85.
For COc1ccc(C(c2ccc(OC)cc2)C(Cl)(Cl)Cl)cc1 the results were PGC1a acetyl up 93*.
`CCC1(CC)C(=O)C=CNC1=O` gave PGC1a acetyl up -56.
CC(=O)OC(C)(C)/C=C/C(=O)C(C)(O)C1C(O)CC2(C)C3CC=C4C(CC(O)C(=O)C4(C)C)C3(C)C(=O)CC12C (stereo unspecified) was read as PGC1a acetyl up -70.
`COC(=O)C12OCC34C(CC5C(C)=C(O)C(=O)CC5(C)C3C(O)C1O)OC(=O)C(OC(=O)/C=C(\C)C(C)C)C24` (stereo unspecified) gave PGC1a acetyl up -86.
For CC(=O)OC1CC(OC2C(O)CC(OC3C(O)CC(OC4CCC5(C)C(CCC6C5CCC5(C)C(C7=CC(=O)OC7)C(O)CC65O)C4)OC3C)OC2C)OC(C)C1OC1OC(CO)C(O)C(O)C1O (stereo unspecified) the results were PGC1a acetyl up -42.
Screening CC1CC(C)CC(C)C(O)C(C#N)=CC=CCC(C2CCCC2C(=O)O)OC(=O)CC(O)C(C)C1 (stereo unspecified) returned PGC1a acetyl up -60.
`CCOC(=O)CNC(=O)N1Cc2ccc(Br)cc2-n2nncc2C1` gave PGC1a acetyl up -41.
Screening c1cc(CNCCc2ccc3c(c2)OCO3)ccn1 returned PGC1a acetyl up -46.
Screening COc1ccc(-n2nnnc2C(CCc2ccccc2)N2CCC(n3c(=O)[nH]c4ccccc43)CC2)cc1 (stereo unspecified) returned PGC1a acetyl up -55.
`C[C@H]1CCC/C=C/[C@@H]2C[C@H](O)C[C@H]2[C@@H](O)/C=C/C(=O)O1` gave PGC1a acetyl up -37.
For CCOc1ccccc1CNCCc1ccc2c(c1)OCO2 the results were PGC1a acetyl up -40.
Screening CC(C)Oc1cccnc1N(C)C1CCN(Cc2ccccc2)CC1 returned PGC1a acetyl up -59.
For O=C1NC2C(=CC(O)C(O)C2O)c2cc3c(c(O)c21)OCO3 (stereo unspecified) the results were PGC1a acetyl up -63.
